Consider four compounds from publication PMC3594649 (Molecular pharmaceutics, 2013).

Like-named read-outs stand apart in the source and are kept apart here.

Data set [1] is classed as in vivo, mouse. In short, it runs like this: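 An ileal segment of 2–3 cm was perfused open-loop at 0.2 ml/min, with or without GF120918 (4 μM) in the perfusate. Collected mesenteric blood was analysed by C18 HPLC with fluorescence detection (ex 268/em 347 nm). Metabolite is expressed relative to parent drug.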
The conditions of data set [2]: concomitant administration of sulforaphane, humans; cited from earlier work.
The test system of data set [3] is ileum of TgCYP3A4/hPXR mice. Briefly: In situ intestinal perfusion with mesenteric blood sampling, TgCYP3A4/hPXR mice. In kind it is in vivo, mouse. Particulars: for increase in intestinal permeability for darunavir: GF120918 4 μM in perfusate.

With `CC(C)(O)CN(C[C@@H](O)[C@H](Cc1ccccc1)NC(=O)O[C@H]1CO[C@H]2OCC[C@H]21)S(=O)(=O)c1ccc(N)cc1` [R426857], the “concentration of R426857 relative to darunavir in mesenteric blood” value in data set [1] (TgCYP3A4/hPXR mice, perfusion without GF120918) is given as “less than 0.8%”. Also, the “relative amount of R426857 to darunavir in mesenteric blood” value in data set [1] (perfused with GF120918, rifampicin-treated TgCYP3A4/hPXR mice) came out at 3.1%; in data set [1] (perfused with GF120918, untreated TgCYP3A4/hPXR mice), 1.6%.
On to `C[S+]([O-])CCCCN=C=S` (stereo not shown) [sulforaphane], for which the “effect on rifampicin-caused decrease of midazolam AUC” value in data set [2] is “did not reduce”.
Regarding `COc1cc2c(cc1OC)CN(CCc1ccc(NC(=O)c3cccc4c(=O)c5cccc(OC)c5[nH]c34)cc1)CC2` [GF120918, N-(4-[2-(1,2,3,4-tetrahydro-6,7-dimethoxy-2-isoquinolinyl)ethyl]-phenyl)-9,10-dihydro-5-methoxy-9-oxo-4-acridine carboxamide], the “increase in intestinal permeability for darunavir” value in data set [3] (TgCYP3A4/hPXR mice not treated with rifampicin, darunavir 100 μM in FaSSIF, p < 0.05) turned out to be 56%; in data set [3] (rifampicin-treated TgCYP3A4/hPXR mice (10 mg/kg, 3 days), p<0.05), 400%.
Consider `Nn1nnc2ccccc21` [aminobenzotriazole], for which, in data set [3] (rifampicin-treated TgCYP3A4/hPXR mice, aminobenzotriazole 100 μM in perfusate), the “effect on intestinal permeability for darunavir” value is recorded as “did not increase”.
